An excerpt weighted towards active compounds, which were near 2.7% of everything screened.
sPLA2-III inh: Inhibits HGIII-sPLA2 liposome hydrolysis, primary screen. AID 743126. inhibition, % at 12.2 µM. QFRET BODIPY PC-A2 liposome hydrolysis, fluorescence. Q9NZ20. 370,000 compounds, 0.56% hits;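 active = inhibition above mean plus 3 SD of compounds lying within the high and low control bounds, cut at about 19% in these data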
MsrA inhibitor: inhibitors of bovine MsrA; 360,000 compounds, 0.75% hits; purified bovine MsrA, absorbance read-out; AID 651718; inhibition, % at 15.5 µM
ASAP1 inh: ASAP1 ArfGAP inhibition; Q9ULH1; ASAP1-stimulated ARF1 GTP hydrolysis, GDP FP detection; AID 624377; inhibition, % at 16.5 µM; 360,000 compounds, 0.19% hits; in the data active = inhibition above about 25%
Rev-erbA mod: modulates human Rev-erb alpha binding to DNA | P20393 | Rev-erbα–FITC-DNA binding, fluorescence polarization, 90 min | 370,000 compounds, 0.79% hits | AID 1259318 | activity, % at 10 µM;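 active = activity above about 14%, limit read from the data; passing the limit was not always enough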
Target sequence (P20393 whole entry, looked up): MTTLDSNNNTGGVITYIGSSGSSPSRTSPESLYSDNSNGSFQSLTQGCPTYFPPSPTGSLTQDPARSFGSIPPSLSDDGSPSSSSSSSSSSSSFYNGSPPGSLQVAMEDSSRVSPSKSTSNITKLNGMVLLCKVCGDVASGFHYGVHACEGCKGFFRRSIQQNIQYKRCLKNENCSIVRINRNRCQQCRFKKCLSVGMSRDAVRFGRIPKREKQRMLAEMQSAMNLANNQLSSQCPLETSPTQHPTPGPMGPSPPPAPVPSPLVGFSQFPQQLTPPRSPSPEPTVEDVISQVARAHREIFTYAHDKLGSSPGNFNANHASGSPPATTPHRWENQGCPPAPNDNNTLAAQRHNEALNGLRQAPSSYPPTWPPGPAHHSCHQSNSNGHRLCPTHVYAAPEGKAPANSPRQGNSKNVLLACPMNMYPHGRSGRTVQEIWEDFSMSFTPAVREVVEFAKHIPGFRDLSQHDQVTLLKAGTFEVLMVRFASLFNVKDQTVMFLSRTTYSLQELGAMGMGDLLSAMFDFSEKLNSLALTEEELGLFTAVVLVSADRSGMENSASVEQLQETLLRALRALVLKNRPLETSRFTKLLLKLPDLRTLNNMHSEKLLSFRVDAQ
ARFGAP1 inhibitor: rat ARFGAP1 inhibition | Q62848 | Arfgap1-stimulated ARF1 GTP hydrolysis, GDP FP detection | inhibition, % at 16.5 µM | 360,000 compounds, 0.26% hits;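 active = inhibition above a per-plate limit, mean inhibition of low control wells plus 3 SD, cut at about 25% in these data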
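Repeats: one replicate per compound; assay system: rat Arfgap1 catalytic domain, aa 1-136; times: enzyme reaction 120 min at 25 °C after 20 min preincubation; detection: FP of antibody-bound GDP Alexa 633 tracer, ex 620/em 688 nm; benchmarks: high control wells lacking Arfgap1, low control full reaction with DMSO; reagent: human ARF1(Δ1-17)-GTP substrate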
bovine MsrA act: activates bovine MsrA enzyme | purified bovine MsrA, absorbance read-out | AID 602163 | 360,000 compounds, 0.3% hits | activation, % at 10.6 µM; in the data active = activation above about 7.5%
MsrA inh confirm: confirmation of bovine MsrA inhibitors. shares compounds with MsrA inhibitor. purified bovine MsrA, absorbance read-out. inhibition, % at 15.5 µM. 2,300 compounds, 41% hits;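 also: coupled to thioredoxin reductase with NADPH and selenocystamine and DMSO as substrate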
Hits are given with their value; n = inactive; x = no result shown. Rule as the data show it, unless noted: active = inhibition above about 4.5%; inactive = the rest.

SMILES | sPLA2-III inh | MsrA inhibitor | ASAP1 inh | Rev-erbA mod | ARFGAP1 inhibitor | bovine MsrA act | MsrA inh confirm
O=C(CCN1C(=O)S/C(=C/c2ccccc2)C1=O)Nc1ccc(O)c(C(=O)O)c1 | n | 6.5 | n | n | n | n | n
Cc1ccc(NC(=O)C2CC3CCC2C3)c(C)c1 (centres undefined) | n | x | x | n | x | x | x
Cc1cccn2c(=O)c3cc(C(=O)NCCN4CCOCC4)c(=N)n(CCCN4CCOCC4)c3nc12 | n | 5.4 | n | n | n | n | n
COc1cc(O)c(C(CC(=O)N2CC(C)OC(C)C2)c2ccc3c(c2)OCO3)c(OC)c1 (centres undefined) | n | x | x | n | x | x | x
CCOC(=O)C(/C=C(\C#N)C(=O)OCC)=C(/N)N1CCN(c2ccc(OC)cc2)CC1 | n | 5.9 | n | n | n | n | 8.2
O=C(NCCN1CCCCC1)c1ccc(=O)oc1 | n | 5.1 | n | n | n | n | n
COc1cccc(/C=N/n2c(C3CCCCC3)n[nH]c2=S)c1 | n | 8.2 | n | n | n | n | 6.5
CO[C@H]1C=CO[C@@]2(C)Oc3c(C)c(O)c4c(O)c(c(C=NN5CCN(C)CC5)c(O)c4c3C2=O)NC(=O)C(C)=CC=C[C@H](C)[C@H](O)[C@@H](C)[C@@H](O)[C@@H](C)[C@H](OC(C)=O)[C@@H]1C | n | 5.4 | n | n | n | n | n
O=C1CCC(=O)N1c1nc2nc(-c3ccccc3)cc(-c3ccccc3)n2n1 | n | 4.7 | n | n | n | n | n
O=C(C(=O)N1CCC(CNS(=O)(=O)c2ccc(C(F)(F)F)cc2)CC1)c1cc2ccccc2o1 | n | n | n | n | n | x | x
CCN(CC)c1ccc(C=Nc2cccc(S(=O)(=O)N3CCOCC3)c2)c(O)c1 | n | 5.8 | n | n | n | n | 5.2
C=CCc1cc(/C=C2/NC(=S)NC2=O)cc(OC)c1O | n | n | n | n | n | n | x
O=C(N/N=C/c1ccc(Br)o1)/C(=C/c1ccc([N+](=O)[O-])cc1)NC(=O)c1ccccc1 | n | 5.3 | n | n | n | n | n
C=CCn1nc(C(=O)N2CCOCC2)cc1-c1sc(NC(=O)c2ccccc2)nc1C | n | n | n | n | n | n | x
Cc1ccnc(N=Cc2nc(-c3ccccc3Br)oc2O)c1 | n | 6.5 | n | n | n | n | n
COc1ccc(/C=C2\SC(N3CCCCC3)=NC2=O)cc1 | n | 5.9 | n | n | n | n | 4.7
Cc1ccc(-n2[nH]c(C)c(C=Nc3ccc4[nH]c(=O)[nH]c4c3)c2=O)cc1C | n | n | n | n | n | n | x
CCN(CC)CCN(Cc1cc2cc3c(cc2[nH]c1=O)OCCO3)C(=S)NCC1CCCO1 (centres undefined) | n | n | n | n | n | n | x
COC(=O)CSc1nnc(-c2n[nH]c3c2CCC3)n1N | n | x | x | n | x | x | x
CCc1ccc(/C=C2\SC(N3CCCC3)=NC2=O)cc1 | n | 4.8 | n | n | n | n | n
CCc1noc(C)c1C(=O)Nc1nc(-c2ccc(F)cc2)c(C)s1 | n | 9.5 | n | n | n | n | 8.7
O=C(NC1CCCCC1)c1cccc(NC(=O)c2ccccc2Cl)c1 | n | n | n | n | n | n | x
COc1ccc(/C=N/NC(=O)c2cc3c(OC)ccc(OC)c3[nH]2)cc1O | n | 6.6 | n | n | n | n | 5.8
CCN(CC)c1ccc(/C=N/NC(=O)CNC(=O)C2COc3ccccc3O2)c(O)c1 (centres undefined) | n | 5.2 | n | n | n | n | n
COc1ccc(/C=N/NC(=O)c2ccc(Cl)c(S(N)(=O)=O)c2)cc1OCC(N)=O | n | n | n | n | n | n | x
SMILES | sPLA2-III inh | MsrA inhibitor | ASAP1 inh | Rev-erbA mod | ARFGAP1 inhibitor | bovine MsrA act | MsrA inh confirm
COc1c(O)ccc(/C=N/NC(=O)c2ccc3c(c2)OCCO3)c1[N+](=O)[O-] | n | 7.2 | n | n | n | n | n
COc1cc(/C=N/NC(=O)c2nc(C)cc(C)n2)ccc1O | n | n | n | n | n | n | x
Cc1cc(-n2c(=O)[nH]c(=O)n(C)c2=O)ccc1Oc1ccc(S(=O)(=O)C(F)(F)F)cc1 | x | x | x | n | x | x | x
CCc1cccc(C)c1NC(=O)c1cc(=O)[nH]c2ccc(S(=O)(=O)N3CCOCC3)cc12 | n | 17 | n | n | n | n | 28
Cc1[nH]c2c(ccc3cccnc32)c1C | n | n | n | n | n | n | x
CNC1=C(N(C(C)=O)c2ccc(Br)cc2)C(=O)c2ccccc2C1=O | n | 36 | n | n | n | n | 5.5
O=C(O)CSc1nnc(Cc2ccccc2)n1Cc1ccccc1 | n | n | n | n | n | n | x
O=C1C=CC(=Nc2ccc(F)cc2)O1 | n | n | n | n | n | n | x
CCCNC(=O)C1(C)CCCN(Cc2noc(-c3c(C)noc3C)n2)C1 (centres undefined) | n | n | n | n | n | n | x
O=C(CCCN=C1NS(=O)(=O)c2ccccc21)OCc1ccc(F)cc1 | n | n | n | n | n | n | x
Cc1c(CC(=O)N[C@@H](C)C(=O)O)c(=O)oc2cc3c(cc12)CCC(C)(C)O3 | n | 5.3 | n | n | n | n | n
O=[N+]([O-])c1cccc(/C=N/n2c(C3CCCCC3)n[nH]c2=S)c1 | n | 5.0 | n | n | n | n | 12.6
CN(CC(=O)NC1CC1)S(=O)(=O)c1ccc(F)cc1 | n | n | n | n | n | n | x
Cc1cc(-c2n[nH]c(=S)n2-c2ccccc2)nn1C | n | n | n | n | n | n | x
CN1/C(=C\C=O)C(C)(C)c2ccccc21 | n | 6.8 | n | n | n | n | 6.0
CS/C(Nc1cc(Cl)ccc1Cl)=C(/C#N)C(=O)c1ccco1 | n | 5.0 | n | n | n | n | n
COc1cc(/C=N\NC(=O)CNC(=O)C2COc3ccccc3O2)ccc1O (centres undefined) | n | n | n | n | n | n | x
CC(C1=CCCCC1)c1cnn(C)c1 (centres undefined) | n | x | x | n | x | x | x
O=C1C(Nc2cccc(O)c2)=C(N2CCCCC2)C(=O)c2ccccc21 | n | 14 | n | n | n | n | n
COc1cc(/C=N/Nc2nc(=O)[nH]nc2C)ccc1O | n | 4.7 | n | n | n | n | 5.4
Cn1cnc([N+](=O)[O-])c1S(=O)(=O)Oc1ccccc1 | n | 16.9 | n | n | n | n | 12.0
COc1cc(/C=C2/NC(=O)NC2=O)cc(Br)c1OCc1cccc(C(=O)O)c1 | n | 5.9 | n | n | n | n | n
O=C(O)c1ccccc1-c1noc(-c2ccccc2F)n1 | n | x | x | n | x | x | x
COC(=O)[C@]12C[C@H](CC(=O)NCc3ccc(C)o3)C(=O)N(Cc3cccc4ccccc34)C1=C[C@H](C(C)(C)C)O[C@@H]2C | n | x | x | n | x | x | x
CC(=O)Nc1ccc(NC(=O)CCC(=O)OCC(=O)c2cccc([N+](=O)[O-])c2)cc1 | n | n | n | n | n | n | x
O=c1cc(-c2ccc(O)cc2)oc2cc(O[C@@H]3O[C@H](CO)[C@@H](O)[C@H](O)[C@H]3O[C@@H]3OC[C@](O)(CO)[C@H]3O)cc(O)c12 | n | 5.3 | n | n | n | n | n
